Experimental data from the EternaBench riboswitch data.

Test system: MS2 coat protein
Assay: apparent Kd, MS2 coat protein; higher = weaker binding; RNA-MaP array; FMN 200 µM where present
Summary of the method: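 Stalled E. coli RNA polymerase transcribed the designs on Illumina sequencing-chip clusters. SNAP-549-labelled MS2 coat protein was titrated from 0.7 or 1.5 nM, doubling to 3 µM, without and then with constant ligand, in 100 mM Tris-HCl pH 7.5, 80 mM KCl, 4 mM MgCl2, BSA, DTT, yeast tRNA and Tween-20. Per-cluster binding curves were fitted to green signal normalised to red-channel RNA signal and control-cluster median Fmax. The apparent Kd is the median of the filtered fits.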

[1] = designed as: OFF switch for flavin mononucleotide, no ligand
[2] = ligand present: flavin mononucleotide, designed as: OFF switch for flavin mononucleotide
[3] = designed as: ON switch for flavin mononucleotide, no ligand
[4] = ligand present: flavin mononucleotide, designed as: ON switch for flavin mononucleotide

Sequence	apparent Kd [1] [nM]	apparent Kd [2] [nM]	apparent Kd [3] [nM]	apparent Kd [4] [nM]
UGUCGGAGCAGAGGAUAUACAUGAGGAUCACCCAUGUAAAUGGAAUAAGCCUGGAAACAGGCAAUGUAGAAGGCUGCUCCGACA	69	628	–	–
UGUCGGAGCAGAGGAUAUACAUGAGGAUCACCCAUGUAAGAAAGUGAAGCCUGGAAACAGGCAAUGUAGAAGGCUGCUCCGACA	12.4	86.3	–	–
UGUCGGAGCAGAGGAUAUUACAUGAGGAUCACCCAUGUAUGAACCAACAGCUGGAAACAGCAAUGUAAGAAGGCUGCUCCGACA	10.4	131	–	–
UGUCGGAGCAGAGGAUAUUACAUGAGGAUCACCCAUGUAUGAACCAAUAGCUGGAAACAGCAAUGCAAGAAGGCUGCUCCGACA	5.05	6.53	–	–
UGUCGGAGCAGAGGAUAUUACAUGAGGAUCACCCAUGUAUGAACCAAUAGCUGGAAACAGCAAUGUAAGAAGGCUGCUCCGGCA	11.8	186	–	–
UGUCGGAGCAGAGGAUAUUACAUGAGGAUCACCCAUGUAUGAACCAAUAGCUGGAAACAGCAAUGUGAGAAGGCUGCUCCGACA	5.47	52.3	–	–
UGUCGGAGCAGAGGAUAUUACAUGAGGAUCACCCAUGUAUGAACCAAUAGCUGGAAACAGCUAUGUAAGAAGGCUGCUCCGACA	5.31	9.42	–	–
UGUCGGAGCAGAGGAUAUUACAUGAGGAUCACCCAUGUAUGAACCAAUAGCUGUAAACAGCAAUGUAAGAAGGCUGCUCCGACA	12.7	191	–	–
UGUCGGAGCAGAGGAUAUUACAUGAGGAUCACCCAUGUAUGAACCAGUAGCUGGAAACAGCAAUGUAAGAAGGCUGCUCCGACA	10.9	91.3	–	–
UGUCGGAUCAGAGGAUAUUACAUGAGGAUCACCCAUGUAUGAACCAAUAGCUGGAAACAGCAAUGUAAGAAGGCUGCUCCGACA	11.4	160	–	–
UGUCUAUAUGAAGGAUAUCUAAGCAUAAACCGUAGAGAAGGUCAAUAGUACAUGAGGAUCACCCAUGUUAGAAUUGAAGGGUUU	17.6	23.2	–	–
UGUGACAUGAGGAUCACCCAUGUAGAGGAUAUAGAGAUGAUGUUAGAGAAGAAUGUGUAGUAAGACUAGAAGGCUAUGUGUGUA	32.8	28.2	–	–
UGUGCUGAAGGAUAUGCGUAAUCUCGGUGACGAGUAGAUCUACAUGAGGAUCACCCAUGUAGAAGGUCAGUACU	17.8	18.9	–	–
UGUGGUGGUUAGGAUAUAAUUAGAGGUUACUCGUUAGAAGGAGCUACAUGAGGAUCACCCAUGUGACUGUCCGC	29.8	35.1	–	–
UGUGUGAGACAGGAUAUGCCGGAUAUAGUACUGGUAGAAGGGUCUACAUGAGGAUCACCCAUGUGGCCGGCCGG	16.8	25	–	–
UGUGUGAGACAGGAUAUGCCGGAUAUAUUACUGGUAGAAGGGUCUACAUGAGGAUCACCCAUGUGGCCGGCCGG	18	29.1	–	–
UGUGUGAGACAGGAUAUGCCGGAUGAAUUGCUGGUAGAAGGGUCUACAUGAGGAUCACCCAUGUGGCCGGUUGG	16.8	24.8	–	–
UGUGUGUGGCAGGAUAUGCCGGUAGUAGGACGGGUAGAAGGGUCUACAUGAGGAUCACCCAUGUGGCCGGUUGG	17.7	17.7	–	–
UGUGUGUGGGCAGGAUAUGCAUGAAUAUAUAUGAUGUAGUAUGAUGUAACAUGAGGAUCACCCAUGUAGAAGGGCCGGUGUAUG	133	133	–	–
UGUGUGUGGGCAGGAUAUGCAUGAAUAUAUAUGAUGUAGUGUGAUGUAACAUGAGGAUCACCCAUGUAGAAGGGCCGGUGUAUG	145	234	–	–
UGUUACUAGUAAGGAUAUACUUGCGACUAGCUUGUAGAAGGUACAGUCUUUUGUAUAACAUGUUUACAUGAGGAUCACCCAUGU	–	–	9.05	8.38
UGUUCUAUGUAGAAGGCCCAUAUCUGUUUUUAGGGAGGAUAUACAUGAGGAUCACCCAUGUGUAGAGCUGGUGGACUGGUCAGC	13.7	40.1	–	–
UGUUGUAUUACAGGAUAUCUAGUAAUUUUAUUUAGAGAAGGGUAUUCACAUGAGGAUCACCCAUGUAUAUACGAGGAAGUUGUG	–	–	37	39.7
UGUUGUAUUACAGGAUAUCUAGUAUUUUUAUCUAGAGAAGGGUAUUCACAUGAGGAUCACCCAUGUAUAUACGAGGAAGUUGUG	–	–	33.1	33.2
UGUUGUAUUACAGGAUAUCUAGUAUUUUUAUUAAGAGAAGGGUAUUCACAUGAGGAUCACCCAUGUAUAUACGAGGAAGUUGUG	–	–	42.4	42.4
UGUUGUAUUACAGGAUAUCUAGUAUUUUUAUUGAGAGAAGGGUAUUCACAUGAGGAUCACCCAUGUAUAUACGAGGAAGUUGUG	–	–	50.5	49
UGUUGUUCAGGAUAUGAUGUGUUAUACAUGAGGAUCACCCAUGUGGGUCCUGAUUUGGCGUCAGAAGGGAAUGUUG	116	200	–	–

Sequence	apparent Kd [1] [nM]	apparent Kd [2] [nM]	apparent Kd [3] [nM]	apparent Kd [4] [nM]
UGUUUUCAUGUAGGAUAUGCUUGUCGUAGAUACGCAGAAGGACAUGAGGAUCACCCAUGUUAAUGCGACAGAUUUUAGUUUCUU	19.6	62	–	–
UUAAAUCAUGUAGGAUAUGCAUGGCGAAGCUACGCAGAAGGACAUGAGGAUCACCCAUGUUAAAGCUUCCGAGUUCGGAGGCAA	114	266	–	–
UUAAAUCAUGUAGGAUAUGCAUGGCGAAGCUACGCAGAAGGACAUGAGGAUCACCCAUGUUAUAGCUACCAAGUAAGGUGGCAA	77.9	236	–	–
UUAAAUCAUGUAGGAUAUGCAUGGCGAAGCUACGCAGAAGGACAUGAGGAUCACCCAUGUUAUAGGUACCCAGUUCGGUGCCAA	115	200	–	–
UUAAAUCAUGUAGGAUAUGCAUGGCGAAGCUACGCAGAAGGACAUGAGGAUCACCCAUGUUCUAGCUACCGGAUACGGUGGCAA	21.5	87.4	–	–
UUAAAUCGAAACAUGAGGAUCACCCAUGUGUUGUAAUUAACAUAGGAUAUGUAUAUACUUUUUAAAUAGAAGGAUGAUAAUACU	–	–	16.1	11.6
UUAAAUUAGUAGAAGGACGGAGAGUAUAAAGUCGUAGGAUAUACAUAAGACAUGAGGAUCACCCAUGUAAGUUUGUGAGGUAUG	14.8	15.3	–	–
UUAAAUUAGUAGAAGGACGGUGAGUAAGAAGUCGUAGGAUAUACAUAAGACAUGAGGAUCACCCAUGUAAGUUUGUUGGGUAUG	44.1	38.4	–	–
UUACCUCAUGAGAAGGACAUGAGGAUCACCCAUGUAGGAUAUCGUGGGAGACAGGUAUUGAAUCUUCGGAUUCAAUACCAGUCU	–	–	396	27.6
UUACGUACGUAUGAGGAUAUCCAUAAUAAGACAUGAGGAUCACCCAUGUAAACAAAACAAUAAUGGGAGAAGGCAUACGUACGAA	–	–	64.1	101
UUACUAUCACAGAAGGGUAGAUAGUAUAUAGAUGCAGGAUAUGUGACAUGAGGAUCACCCAUGUUUCACCCACAUGAGGAUCAC	17.5	18.9	–	–
UUACUAUUACAGAAGGUUAAAUAAUAUAUAAAUGAAGGAUAUGUGACAUGAGGAUCACCCAUGUUUCACCCACAUGAGGAUCAC	12.1	13.3	–	–
UUACUAUUACAGAAGGUUUAAUAAUAUAUAAAAGAAGGAUAUGUAACAUGAGGAUCACCCAUGUUUCACCCACAUGAGGAUCAU	10.8	10.4	–	–
UUACUAUUGCAGAAGGCUAAAUAAUAUAUAAAUGGAGGAUAUGCAACAUGAGGAUCACCCAUGUUUCACCCAUAUGAGGAUCAC	7.7	9.14	–	–
UUACUAUUGGAGAAGGGUCGAUCAUAUAGAAUGGCAGGAUAUCCAACAUGAGGAUCACCCAUGUUUCACCCAUAUGAGGAUCAC	116	44.9	–	–
UUACUGUAAUAGAAGGGUAUUUGGGUAGUACAUGAGGAUCACCCAUGUUUUAUAGGAUAUGUUUAUAGUUUUUAAUCAAGUUUA	85.1	62.3	–	–
UUACUUGUGCAGAAGGGCAUUGAAUUAGGUUUUUAGGUUGAUCAGAAAUGCAGGAUAUGUUAAACAUGAGGAUCACCCAUGUAC	–	–	66.9	13.9
UUACUUGUGCAGAAGGGCAUUGAUUUAGGUUUUUAGGUUGAUCAGAUAUGCAGGAUAUGCUAUACAUGAGGAUCACCCAUGUUC	–	–	112	8.99
UUACUUUUACAGAAGGUUUAAUAAUAUAUAAAAGAAGGAUAUGUAACAUGAGGAUCACCCAUGUUUCACCCAUAUGAGGAUCAU	7.18	6.98	–	–
UUAUAAAAUAUAGGAUAUGGAAACAUGAGGAUCACCCAUGUAUGAUAAGAUAAAUUAUGAUAUAGCCAGAAGGAUACAAUUUUU	–	–	37.3	35
UUAUACGUUGAGGAUAUGCGAAUUAGUAUAGUUGCAGAAGGCGAUACAUGAGGAUCACCCAUGUUUAUGGGCAU	194	341	–	–
UUAUAUAAUGUGAGGAUAUGCUGGUCGAGAGAUCAGCAGAAGGCACAUGAGGAUCACCCAUGUAGUAAAUUUUA	22.5	25.9	–	–
UUAUGAUUAAGAGGAUAUAUACAACAUGAGGAUCACCCAUGUACCCAUGUAGUAGAAGGUUUAUUUUUAUAUAAUAAUAUAAUU	–	–	115	64.9
UUAUGUUAUGUAGGAUAUCACUUUAAUUGAUUAAUAUAUGAAUAUUGAAUUUGAGAAGGACAUUUACAUGAGGAUCACCCAUGU	16.2	13.6	–	–
UUAUGUUUUGUAGGAUAUCAUUAGUUUUGUAUUUUAAUUGUAAUUUAGAUAUGAGAAGGACAUUUACAUGAGGAUCACCCAUGU	20.3	14.2	–	–
UUAUUACGAGGAUAUCGUUUUUAUCACAUGAGGAUCACCCAUGUUGUUUAUGUUUCGUUUCGAGAAGGCGUUUGUU	27.6	19.9	–	–
UUAUUAUAUGUAGGAUAUGCAUAUAAUUAUUGUGCAGAAGGACAUGAGGAUCACCCAUGUAUAUUAUUAUUAUAUAUUAUAUAU	24.9	14.3	–	–
